Assay results reported in ChEMBL document CHEMBL4152256, “Structure-activity relationship of new antimalarial 1-aryl-3-susbtituted propanol derivatives: Synthesis, preliminary toxicity profiling, parasite life cycle stage studies, target exploration, and targeted delivery” (Eur J Med Chem, 2018).

How the values were obtained:
Plasmodium falciparum [1] = experiment: Antiplasmodial activity against multidrug-resistant Plasmodium falciparum FCR-3 by [3H]-hypoxanthine incorporation assay; format: functional, organism-based, FCR-3/Gambia; settings: Plasmodium falciparum, FCR-3/Gambia
In short: (§1)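 Blood-stage P. falciparum 3D7 and FCR-3 were tested by a modified [3H]-hypoxanthine incorporation assay. Chloroquine was the reference in all runs.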

Plasmodium falciparum [2] = experiment: Antiplasmodial activity against chloroquine-sensitive Plasmodium falciparum 3D7 by [3H]-hypoxanthine incorporation assay; format: functional, organism-based; settings: Plasmodium falciparum, 3D7; in short: as §1
[3] = Cytotoxicity against human HepG2A16 cells by MTT assay; format: cell-based; settings: HepG2A16 cells
In short: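 MTT viability assay on HepG2-A16 cells, giving CC50 values.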

[4] = Selectivity index, ratio of CC50 for human HepG2A16 cells by MTT assay to IC50 for multidrug-resistant Plasmodium falciparum FCR-3; format: toxicity; settings: HepG2A16 cells, read-out: Ratio CC50/IC50
In short: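 HepG2-A16 human hepatoma cells were tested by MTT viability assay to give CC50. Blood-stage activity was measured against the multidrug-resistant P. falciparum FCR-3 strain by [3H]-hypoxanthine incorporation to give IC50. SI = CC50 HepG2 / FCR-3 IC50.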

[5] = Genotoxicity in Salmonella typhimurium TA1535 harboring pSK1002 assessed as survival at 0.125 mg/ml in absence of Sprague-Dawley rat liver S9 fraction after by SOS/umu assay relative to control; format: toxicity, organism-based; settings: salmonella enterica subsp. enterica serovar typhimurium, read-out: Survival
[6] = Genotoxicity in Salmonella typhimurium TA1535 harboring pSK1002 assessed as umu gene induction at 0.125 mg/ml in absence of Sprague-Dawley rat liver S9 fraction after by SOS/umu assay relative to control; format: toxicity, organism-based; settings: salmonella enterica subsp. enterica serovar typhimurium, read-out: FC
[7] = Genotoxicity in Salmonella typhimurium TA1535 harboring pSK1002 assessed as survival at 0.125 mg/ml in presence of Sprague-Dawley rat liver S9 fraction after by SOS/umu assay relative to control; format: toxicity, organism-based; settings: salmonella enterica subsp. enterica serovar typhimurium, read-out: Survival
[8] = Genotoxicity in Salmonella typhimurium TA1535 harboring pSK1002 assessed as umu gene induction at 0.125 mg/ml in presence of Sprague-Dawley rat liver S9 fraction after by SOS/umu assay relative to control; format: toxicity, organism-based; settings: salmonella enterica subsp. enterica serovar typhimurium, read-out: FC
[9] = Genotoxicity in Salmonella typhimurium TA1535 harboring pSK1002 assessed as umu gene induction at 0.063 mg/ml in absence of Sprague-Dawley rat liver S9 fraction after by SOS/umu assay relative to control; format: toxicity, organism-based; settings: salmonella enterica subsp. enterica serovar typhimurium, read-out: FC
[10] = Genotoxicity in Salmonella typhimurium TA1535 harboring pSK1002 assessed as survival at 0.063 mg/ml in presence of Sprague-Dawley rat liver S9 fraction after by SOS/umu assay relative to control; format: toxicity, organism-based; settings: salmonella enterica subsp. enterica serovar typhimurium, read-out: Survival
[11] = Genotoxicity in Salmonella typhimurium TA1535 harboring pSK1002 assessed as umu gene induction at 0.063 mg/ml in presence of Sprague-Dawley rat liver S9 fraction after by SOS/umu assay relative to control; format: toxicity, organism-based; settings: salmonella enterica subsp. enterica serovar typhimurium, read-out: FC
[12] = Genotoxicity in Salmonella typhimurium TA1535 harboring pSK1002 assessed as survival at 0.031 mg/ml in absence of Sprague-Dawley rat liver S9 fraction after by SOS/umu assay relative to control; format: toxicity, organism-based; settings: salmonella enterica subsp. enterica serovar typhimurium, read-out: Survival
[13] = Genotoxicity in Salmonella typhimurium TA1535 harboring pSK1002 assessed as umu gene induction at 0.031 mg/ml in absence of Sprague-Dawley rat liver S9 fraction after by SOS/umu assay relative to control; format: toxicity, organism-based; settings: salmonella enterica subsp. enterica serovar typhimurium, read-out: FC
[14] = Genotoxicity in Salmonella typhimurium TA1535 harboring pSK1002 assessed as survival at 0.031 mg/ml in presence of Sprague-Dawley rat liver S9 fraction after by SOS/umu assay relative to control; format: toxicity, organism-based; settings: salmonella enterica subsp. enterica serovar typhimurium, read-out: Survival
[15] = Genotoxicity in Salmonella typhimurium TA1535 harboring pSK1002 assessed as umu gene induction at 0.031 mg/ml in presence of Sprague-Dawley rat liver S9 fraction after by SOS/umu assay relative to control; format: toxicity, organism-based; settings: salmonella enterica subsp. enterica serovar typhimurium, read-out: FC
[16] = Genotoxicity in Salmonella typhimurium TA1535 harboring pSK1002 assessed as survival at 0.016 mg/ml in absence of Sprague-Dawley rat liver S9 fraction after by SOS/umu assay relative to control; format: toxicity, organism-based; settings: salmonella enterica subsp. enterica serovar typhimurium, read-out: Survival
[17] = Genotoxicity in Salmonella typhimurium TA1535 harboring pSK1002 assessed as umu gene induction at 0.016 mg/ml in absence of Sprague-Dawley rat liver S9 fraction after by SOS/umu assay relative to control; format: toxicity, organism-based; settings: salmonella enterica subsp. enterica serovar typhimurium, read-out: FC
[18] = Genotoxicity in Salmonella typhimurium TA1535 harboring pSK1002 assessed as survival at 0.016 mg/ml in presence of Sprague-Dawley rat liver S9 fraction after by SOS/umu assay relative to control; format: toxicity, organism-based; settings: salmonella enterica subsp. enterica serovar typhimurium, read-out: Survival
[19] = Genotoxicity in Salmonella typhimurium TA1535 harboring pSK1002 assessed as umu gene induction at 0.016 mg/ml in presence of Sprague-Dawley rat liver S9 fraction after by SOS/umu assay relative to control; format: toxicity, organism-based; settings: salmonella enterica subsp. enterica serovar typhimurium, read-out: FC
[20] = Genotoxicity in Salmonella typhimurium TA1535 harboring pSK1002 assessed as survival at 0.008 mg/ml in absence of Sprague-Dawley rat liver S9 fraction after by SOS/umu assay relative to control; format: toxicity, organism-based; settings: salmonella enterica subsp. enterica serovar typhimurium, read-out: Survival
[21] = Genotoxicity in Salmonella typhimurium TA1535 harboring pSK1002 assessed as survival at 0.008 mg/ml in presence of Sprague-Dawley rat liver S9 fraction after by SOS/umu assay relative to control; format: toxicity, organism-based; settings: salmonella enterica subsp. enterica serovar typhimurium, read-out: Survival
[22] = Genotoxicity in Salmonella typhimurium TA1535 harboring pSK1002 assessed as umu gene induction at 0.008 mg/ml in presence of Sprague-Dawley rat liver S9 fraction after by SOS/umu assay relative to control; format: toxicity, organism-based; settings: salmonella enterica subsp. enterica serovar typhimurium, read-out: FC
[23] = Genotoxicity in Salmonella typhimurium TA1535 harboring pSK1002 assessed as survival at 0.004 mg/ml in absence of Sprague-Dawley rat liver S9 fraction after by SOS/umu assay relative to control; format: toxicity, organism-based; settings: salmonella enterica subsp. enterica serovar typhimurium, read-out: Survival
[24] = Genotoxicity in Salmonella typhimurium TA1535 harboring pSK1002 assessed as survival at 0.004 mg/ml in presence of Sprague-Dawley rat liver S9 fraction after by SOS/umu assay relative to control; format: toxicity, organism-based; settings: salmonella enterica subsp. enterica serovar typhimurium, read-out: Survival
[25] = Genotoxicity in Salmonella typhimurium TA1535 harboring pSK1002 assessed as umu gene induction at 0.004 mg/ml in presence of Sprague-Dawley rat liver S9 fraction after by SOS/umu assay relative to control; format: toxicity, organism-based; settings: salmonella enterica subsp. enterica serovar typhimurium, read-out: FC
[26] = Genotoxicity in Salmonella typhimurium TA1535 harboring pSK1002 assessed as umu gene induction at 0.002 mg/ml in absence of Sprague-Dawley rat liver S9 fraction after by SOS/umu assay relative to control; format: toxicity, organism-based; settings: salmonella enterica subsp. enterica serovar typhimurium, read-out: FC
[27] = Genotoxicity in Salmonella typhimurium TA1535 harboring pSK1002 assessed as umu gene induction at 0.002 mg/ml in presence of Sprague-Dawley rat liver S9 fraction after by SOS/umu assay relative to control; format: toxicity, organism-based; settings: salmonella enterica subsp. enterica serovar typhimurium, read-out: FC
[28] = Genotoxicity in Salmonella typhimurium TA1535 harboring pSK1002 assessed as survival at 0.001 mg/ml in absence of Sprague-Dawley rat liver S9 fraction after by SOS/umu assay relative to control; format: toxicity, organism-based; settings: salmonella enterica subsp. enterica serovar typhimurium, read-out: Survival
[29] = Genotoxicity in Salmonella typhimurium TA1535 harboring pSK1002 assessed as umu gene induction at 0.001 mg/ml in absence of Sprague-Dawley rat liver S9 fraction after by SOS/umu assay relative to control; format: toxicity, organism-based; settings: salmonella enterica subsp. enterica serovar typhimurium, read-out: FC

Row | SMILES | IC50 (Plasmodium falciparum [1]) | IC50 (Plasmodium falciparum [2]) | CC50 [3] | selectivity ratio [4] | viability at 0.125 mg/ml [5] | fold induction at 0.125 mg/ml [6] | viability at 0.125 mg/ml [7] | fold induction at 0.125 mg/ml [8] | fold induction at 0.063 mg/ml [9] | viability at 0.063 mg/ml [10] | fold induction at 0.063 mg/ml [11] | viability at 0.031 mg/ml [12] | fold induction at 0.031 mg/ml [13] | viability at 0.031 mg/ml [14] | fold induction at 0.031 mg/ml [15] | viability at 0.016 mg/ml [16] | fold induction at 0.016 mg/ml [17] | viability at 0.016 mg/ml [18] | fold induction at 0.016 mg/ml [19] | viability at 0.008 mg/ml [20] | further results
1 | N#Cc1ccc(C(O)CCN2CC=C(c3ccc(F)cc3)CC2)cc1 (stereo not drawn) | 1.33 µM | 8.48 µM | 82.4 µM | 62 | 87.9% | 1.1 | 108% | 1 | 1.2 | 101% | 1.1 | 77.3% | 1.2 | 130% | 0.8 | 85.1% | 1.1 | 126% | 0.9 | 89.4% | viability at 0.008 mg/ml [21]: 108%; fold induction at 0.008 mg/ml [22]: 1; viability at 0.004 mg/ml [23]: 94.7%; viability at 0.004 mg/ml [24]: 122%; fold induction at 0.004 mg/ml [25]: 0.8; fold induction at 0.002 mg/ml [26]: 0.9; fold induction at 0.002 mg/ml [27]: 1.1; viability at 0.001 mg/ml [28]: 109%; fold induction at 0.001 mg/ml [29]: 0.9
2 | COc1ccccc1C1=CCN(CCC(O)c2ccc(F)c3ccccc23)CC1 (stereo not drawn) | 1.3 µM | 0.1 µM | 17.7 µM | 14 | 114% | 0.4 | 79.1% | 0.7 | 0.5 | 76% | 0.6 | 47.2% | 1.3 | 124% | 0.5 | 50.6% | 1.2 | 84% | 0.8 | 76.4% | viability at 0.008 mg/ml [21]: 96.9%; fold induction at 0.008 mg/ml [22]: 0.7; viability at 0.004 mg/ml [23]: 76.7%; viability at 0.004 mg/ml [24]: 91.1%; fold induction at 0.004 mg/ml [25]: 0.8; fold induction at 0.002 mg/ml [26]: 0.9; fold induction at 0.002 mg/ml [27]: 0.9; viability at 0.001 mg/ml [28]: 81.7%; fold induction at 0.001 mg/ml [29]: 0.9
